Measured values collected from several papers.
SLC22A11: Solute carrier family 22 member 11 (SLC22A11, Homo sapiens, UniProt Q9NSA0)
RIOK1: Serine/threonine-protein kinase RIO1 (RIOK1, Homo sapiens, UniProt Q9BRS2)
MINK1: Misshapen-like kinase 1 (MINK1, Homo sapiens, UniProt Q8N4C8)

Compound	target	assay	setting	endpoint	value
Cc1cc(O)c(-c2ccc([C@@H](C)CN(C)C)cc2)c2c1[nH]c(=O)c1sccc12	Serine/threonine-protein kinase Nek8 (NEK8, Homo sapiens, UniProt Q86SG6)	enzyme activity, inhibitor	0.1 µM	inhibition	4.95%
NC/C(=C\F)COc1cccc(Cn2c(=S)[nH]c(=O)c3[nH]cnc32)c1	Diamine oxidase [copper-containing] (AOC1, Homo sapiens, UniProt P19801)	enzyme activity, inhibitor	200 pM	inhibition	3.14%
CC(C)=CCCC1(C)C=Cc2c(O)c3c(c(CC=C(C)C)c2O1)OC12C(=CCCC1C(C)(C)O[C@@]2(C/C=C(\C)C(=O)O)C(=O)O)C3=O (stereo partly drawn)	SLC22A11	transporter uptake, inhibitor	25 µM	inhibition	87.8%
O=C(ON1C(=O)CCC1=O)c1cc(C(F)(F)F)cc(C(F)(F)F)c1	CD209 antigen (CD209, Homo sapiens, UniProt Q9NNX6)	cell-free assay, inhibitor	pH 7.4	kinact/KI	91.7 M⁻¹ s⁻¹
CCCCC1=NC2(CCCC2)C(=O)N1Cc1ccc(-c2ccccc2-c2nnn[nH]2)cc1	SLC22A11	transporter uptake, inhibitor	25 µM	inhibition	50 to 90%
C[C@]1(O)CCCN(c2nc(Nc3ccc(S(=O)(=O)N[C@H]4CC[C@H](CN5CCN(c6ccc(C7CCC(=O)NC7=O)cc6F)CC5)CC4)cc3F)ncc2C(F)(F)F)C1 (stereo partly drawn)	RIOK1	binding, competition with immobilised ligand	1 µM	remaining binding	100%
CC(C)n1c(/C=C/C(O)CC(O)CC(=O)O)c(-c2ccc(F)cc2)c2ccccc21 (stereo not drawn)	SLC22A11	transporter uptake, inhibitor	25 µM	inhibition	82%
COc1ccc2oc(-c3ccc4nc(N)oc4c3)c/c(=N\c3ccccc3NC(=O)CCN)c2c1	MINK1	binding	1 µM	remaining binding	103%
Cc1cc(F)cc2c(CCC(=O)N[C@@H]3C(=O)NC[C@H]3O)c(-c3ccc(F)cc3)[nH]c12	Delta-type opioid receptor (OPRD1, Homo sapiens, UniProt P41143)	cell-free assay	10 µM	inhibition	1%
CNS(=O)(=O)c1ccc(Nc2ncc(C(F)(F)F)c(N3CCC[C@](C)(O)C3)n2)c(C)c1	RIOK1	binding, competition with immobilised ligand	1 µM	remaining binding	99%
CCCCNc1ccc(C(=O)OCCN(C)C)cc1	SLC22A11	transporter uptake, inhibitor	25 µM	inhibition	80.3%
C#Cc1cc(-c2cc(Nc3nc(N[C@@H](C)c4ccc(F)cn4)ncc3Cl)n[nH]2)ccc1C=O	MINK1	enzyme activity, inhibitor	0.2 µM	inhibition	55.9%
C1=C/COCc2cc(ccc2OCCN2CCCC2)Nc2nccc(n2)-c2cccc(c2)COC/1	Tyrosine-protein kinase ITK/TSK (ITK, Homo sapiens, UniProt Q08881)	cell-free assay	0.1 µM	remaining signal	90%
Cc1cc(S(=O)(=O)N[C@H]2CC[C@H](CN3CCN(c4ccc(C5CCC(=O)NC5=O)cc4F)CC3)CC2)ccc1Nc1ncc(C(F)(F)F)c(N2CCC[C@](C)(O)C2)n1 (stereo partly drawn)	RIOK1	binding, competition with immobilised ligand	1 µM	remaining binding	79%
C[C@@H]1CC(=O)NN=C1c1ccc(NN=C(C#N)C#N)cc1	SLC22A11	transporter uptake, inhibitor	25 µM	inhibition	76.1%
CCCCC(=O)Nc1ccc(-c2ccc3ncn(CCC)c(=O)c3c2)cn1	RIOK1	binding, competition with immobilised ligand	0.5 µM	remaining binding	100%
CCCc1nc2c(C)cc(-c3nc4ccccc4n3C)cc2n1Cc1ccc(-c2ccccc2C(=O)O)cc1	SLC22A11	transporter uptake, inhibitor	25 µM	inhibition	90.2%
CCN1/C(=C/C(C)=O)Sc2ccc(F)cc21	5-hydroxytryptamine receptor 3A (HTR3A, Homo sapiens, UniProt P46098)	ligand displacement, radioligand	10 µM	inhibition	0%
